Compound activity as filed in PubChem.
Most compounds without a hit are left out; they make up all but 9% or so of the library.
M1 agonist: activates the M1 muscarinic receptor | AID 626 | hit rate 3% among 64,000 | B-score at 10 µM | CHO-M1 cells, Fluo-4 calcium fluorescence, agonist mode; stronger effect = higher value;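 active = fluorescence rise, raw or as B-score row- and column-corrected plate score, outside the 99.7% band of its plate's samples, either direction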
M1 antag: M1 muscarinic receptor (rat) antagonism | P08482 | CHO-M1 cells, Fluo-4 calcium, ACh EC80 antagonist mode; stronger effect = lower value | B-score at 10 µM | hit rate 3.4% among 64,000;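 active = calcium fluorescence response, raw or row-and-column corrected B-score, differing from the plate sample mean either way at a set confidence level, mostly lower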
Target sequence (P08482 whole entry, looked up): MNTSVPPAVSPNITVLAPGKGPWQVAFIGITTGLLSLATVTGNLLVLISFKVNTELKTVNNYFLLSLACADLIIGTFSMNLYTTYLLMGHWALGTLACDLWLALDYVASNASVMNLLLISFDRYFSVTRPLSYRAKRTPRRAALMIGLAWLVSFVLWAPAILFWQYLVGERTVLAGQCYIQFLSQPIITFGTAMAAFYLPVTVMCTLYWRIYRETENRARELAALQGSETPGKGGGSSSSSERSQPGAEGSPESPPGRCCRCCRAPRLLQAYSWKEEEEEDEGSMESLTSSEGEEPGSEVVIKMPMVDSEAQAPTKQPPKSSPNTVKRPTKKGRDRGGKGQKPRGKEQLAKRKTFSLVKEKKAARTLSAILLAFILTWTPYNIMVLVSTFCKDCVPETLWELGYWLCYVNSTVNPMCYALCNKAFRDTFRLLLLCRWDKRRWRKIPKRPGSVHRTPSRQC
D1 allo mod: D1 dopamine receptor (human) allosteric modulation; HEK293 D1, CRE-luciferase, dopamine EC30 potentiation; actives deviate in either direction; B-score at 10 µM; hit rate 5.9% among 58,000; AID 641;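 active = luminescence count or its row- and column-corrected plate score outside the 99.7% band of the plate's sample wells, on either side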
mHtt clearance: compounds clearing mutant huntingtin protein | hit rate 0.42% among 47,000 | HeLa Exon1htt(103Q)mCFP, aggregate imaging; zero = plate's median compound well | inhibition, % at 1.5 µM;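 active = inhibition of aggregate fluorescence above about 70%, also judged a hit by eye on the cell image, limit read from the data, passing the limit was not always enough; inconclusive = no rule stated for this call; inactive = not judged a hit on image review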;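 also: cells exposed to compound for three days before fixation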
AP complement: alternative pathway complement inhibition, orthogonal assay | Human serum alternative complement pathway, LPS-coated ELISA, C3 deposition; tested in compound mixtures | inhibition, % at 5 µM | hit rate 0.08% among 62,000;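 active = inhibition above 30% in each of the two pooled mixtures holding the compound, so the lower value exceeds 30%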;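 also: 0% = serum in Mg-EGTA without compound and 100% = EDTA serum blank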
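Medium: diluted human serum in Mg2+-EGTA GVB++. Assay system: human serum complement alternative pathway, C3 deposition onto LPS. Also added: Plate-bound LPS. Technique: Anti-C3 ELISA, OD 450 nm. Measure: percent inhibition. Incubation: 1 h at 37 °C. Dosing: 5 µM each compound, pools of ten, 50 µM per pool.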
* hit, by the source's call; ? = inconclusive; . = not tested or not shown.

SMILES	M1 agonist	M1 antag	D1 allo mod	mHtt clearance	AP complement
COc1cc(C2C(C#N)=C(N)Oc3n[nH]c(-c4ccncc4)c32)cc(OC)c1OC (centres undefined)	-1.3	2	0.76	-17	7
O=C(c1cc(-c2cccnc2)nc2ccc(Br)cc12)N1CCC2(CC1)OCCO2	1.3	0	-3.2	40	5
CN(C)CCNc1ncnc2c1cnn2-c1ccc(Cl)cc1	0.24	-1	-4.7*	.	-4
Cc1ccc(S(=O)(=O)NC(=O)c2cc(C)n(CCCN3CCOCC3)c2C)cc1	-0.012	0.15	-2.4*	.	9
CC(=O)N1CCC(N(C(=O)Nc2c(F)cccc2F)C(C)C)CC1	.	.	.	-117	.
Cc1ccc(C)c(N2CCN(C(=O)CN(C)S(=O)(=O)c3cnc[nH]3)CC2)c1	0.33	0.7	0.017	.	10
Cc1noc(C)c1C(=O)NCCCN1CCCC1=O	1.2	0.19	0.54	.	19
O=C(NC1CCCCC1)N(Cc1cc2cc3c(cc2[nH]c1=O)OCCO3)CC1CCCO1 (centres undefined)	0.21	0.49	.	.	-11
Cc1cc(C)cc(C(=O)/C=C2\NC(=O)CS2)c1	1.1	-0.2	-1.8*	.	8
COc1cc(NC(=O)Nc2cccc(C(C)=O)c2)cc(OC)c1OC	0.67	-0.47	.	75*	2
Cc1ccc(C(=O)Nc2nc3c(s2)CCCC3)o1	-0.046	-0.88	-4.7*	.	5
Nc1nnc(-c2ccco2)s1	0.16	-0.36	0.75	.	8
COC(=O)c1cccc(S(=O)(=O)N2CCN(c3nc4ccccc4s3)CC2)c1	0.79	0.64	-2.8*	.	8
Cc1cc(NC(=O)CCC(=O)N(CCc2ccccc2)C(C(=O)NC2CCCC2)c2ccco2)no1 (centres undefined)	1.3	2.4*	0.19	.	6
COc1ccccc1N1CCN(CCC(=O)Nc2ccc3c(c2)OCO3)CC1	.	.	-2.2*	.	25
Nc1scc2c(C(=O)N/N=C/c3ccc(Cl)cc3)nn(-c3ccccc3)c(=O)c12	.	.	.	-58	.
COc1ccc(-c2nnc(SC(C)C(=O)Nc3cccc(Cl)c3)o2)cc1 (centres undefined)	-0.59	0.0051	-0.34	-9	13
CN1CCN(CCC(=O)Nc2ccc3c(c2)OCO3)CC1	.	.	.	-16	.
COc1ccc2nc(NC(=O)c3ccoc3C)sc2c1	-0.2	0.066	-4.3*	.	19
O=C(c1ccccc1C(F)(F)F)N1CCN(S(=O)(=O)c2ccccc2)CC1	0.021	0.0077	-0.36	.	10
Cc1cc(NCCN2CCOCC2)n2ncc(-c3ccccc3)c2n1	0.92	0.0091	-0.62	.	-12
CC(C)c1ccc2oc(-c3ccc(N)cc3)nc2c1	-0.24	-0.012	-6*	37	9
Cc1ccc(CNC(=O)c2cc3c(C)nc4ccccc4c3o2)cc1	.	.	.	-9	.
CC1(C)Cc2nc3nc(SCC(=O)NCCc4ccccc4)n(-c4ccccc4)c(=O)c3cc2CO1	.	.	.	-55	.
CN1CCN(S(=O)(=O)c2ccc(NC(=O)c3csc4ccccc34)cc2)CC1	0.28	-0.029	-1.9*	.	15
SMILES	M1 agonist	M1 antag	D1 allo mod	mHtt clearance	AP complement
COc1ccc(NC(=O)CC2SC(=NCc3ccccc3OC)NC2=O)cc1 (centres undefined)	0.041	-1.1	-4*	30	10
Cc1cccc(N2CCN(c3nc4ccccc4n4cnnc34)CC2)c1C	0.59	0.36*	0.48	-165	16
CCNc1nc(OCCNS(=O)(=O)c2cc(C)ccc2C)nc(N(C)C)n1	-0.83	1.8*	2.8	.	7
CCN1CC=C2C(C#N)=C(N)C(C#N)(C#N)C(c3cc(Cl)ccc3Cl)C2C1 (centres undefined)	35*	0.4	-1.1	-358	-4
Cc1cc2nnc(SCC(=O)NCc3ccco3)n2c2ccccc12	0.2	0	0.74	.	.
CCOc1ccc2ccccc2c1CNCCN1CCOCC1	1.5	-1.5	-0.83	70*	20
Cc1cc(OCC(=O)Nc2ccncc2)ccc1Br	5.4	-1.8	-3.3*	28	13
CCSc1nc2sc3c(c2c(=O)n1C1CCCCC1)CCN(C)C3	-0.89	-2.3*	.	.	.
Cc1cc(NC(=O)CN2CCN(c3ccccc3F)CC2)nc2c1c(=O)oc1ccccc12	0.69	0.76	0.54	.	28
CCSCc1nnc(SCC(=O)Nc2cccc(SC)c2)n1C	0.4	0.071	.	.	1
Cn1c(=O)n(Cc2ccc(F)cc2)c(=O)c2c1nc1n2CCCN1Cc1ccccc1	0.93	-0.42	-0.24	54	2
O=C(O)CCSc1nnc(-c2cccnc2)n1-c1ccccc1	.	.	.	45	.
Cc1cc(C(=O)CSc2nc3ccccc3[nH]2)c(C)n1C	-0.031	-0.032	-2.9*	-50	0
CCOC(=O)C(NC(C)=O)(Nc1cccc(F)c1)C(F)(F)F (centres undefined)	-0.013	0.21	-6.4*	.	17
CC(/C=N/n1cnnc1)=C\c1ccco1	0.21	-0.0084	0.021	.	-2
CCOc1ccc(OCc2ccc(C(=O)NCc3ccncc3)o2)cc1	-0.54	0.00096	-0.56	-28	15
O=C(O)c1ccccc1NS(=O)(=O)c1cccc2cccnc12	0.014	-1.5	0.039	77*	-8
CC(C)c1nnc(NC(=O)CC(=O)Nc2ccccc2C(=O)O)s1	0.25	1.3	-2.4	.	-10
Cn1c(=O)[nH]c(=O)c2[nH]c(CN3CCN(Cc4ccccc4)CC3)nc21	0.91	2	-4.3*	.	12
CCOC(=O)C1CCCN(C(=O)c2cn(C)c3ccc(S(=O)(=O)N(C)C)cc3c2=O)C1 (centres undefined)	0.22	0.97*	0.83	?	30
O=C(O)c1cccc(COc2ccccc2Cl)c1	-1.1	0.59	-5.3*	.	6
O=C(Nc1ccc2nccnc2c1)c1cnccn1	-0.27	1	.	.	15
CCn1c2ccccc2c2nnc(SCc3cc(=O)n4ccsc4n3)nc21	-0.54	0.16	12*	.	5
Cc1cccc2cc(CN(Cc3nnnn3C3CCCCC3)C3CCCC3)c3nnnn3c12	.	.	.	-37	.
COc1cccc(C=Nc2cc(C)on2)c1O	0.0042	0.11	0.21	.	5
SMILES	M1 agonist	M1 antag	D1 allo mod	mHtt clearance	AP complement
O=C(Nc1ccc2c(c1)OCO2)N1CCN(c2ccccc2Cl)CC1	.	.	.	2	.
O=C(Nc1ccc2ccccc2c1)c1cnccn1	0.42	-0.53	-2*	16	13
CCN(CCNC(=O)C1CCN(S(=O)(=O)c2cccc3nsnc23)CC1)c1ccccc1	0.23	-1.3	-2.9*	15	3
CCCCCn1c(CN2CCN(c3cccc(Cl)c3)CC2)nc2c1c(=O)n(C)c(=O)n2C	-1.2	-0.25	-0.75	35	3
CCn1nnc(NC(=O)c2ccc(C(C)(C)C)cc2)n1	-0.55	0.082	.	.	-4
COc1ccc2nc(NCc3ccccc3)[nH]c2c1	-0.13	0.15	-4.1*	.	27
COc1ccc2sc(NC(=O)c3ccco3)nc2c1	-1.1	0.68	-5.7*	.	-13
